This is an account of results in article PMC10790741 (Journal of Pharmacy & Bioallied Sciences, 2023).

Entries after “also recorded” stand apart in the source; their conditions may differ.

For the data set, the system named is male albino mice. Kind of data set: Neurotoxicity, rotarod test. Type of data set: in vivo. Particulars: 0.5 and 4 h. The gist of the method:
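Male albino mice (25–30 g) were trained on a rotating rod (3.2 cm outer diameter, 10 rpm). Test compound was given at 30, 100 and 300 mg/kg, and mice were checked at 0.5 and 4 h. Neurotoxicity was failure to keep balance on the rod for 1 min, across three trials. The toxic dose was the dose at which 50% of animals fell.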

As to `COc1ccc2ccc(C(/C=C/c3c[nH]c4ccccc34)N3C=CC(C(=O)O)C=C3)cc2c1` (centres unmarked) [5g, (E)-1-(3-(1H-indol-3-yl)-1-(7-methoxynaphthalen-2-yl)allyl)-1,4-dihydropyridine-4-carboxylic acid], the “Neurotoxicity (result in words)” value is given as “neurotoxic; also recorded: motor impairing”. In the case of `Cc1ccc2ccc(C(/C=C/c3c[nH]c4ccccc34)N3C=CC(C(=O)O)C=C3)cc2c1` (centres unmarked) [5i, (E)-1-(3-(1H-indol-3-yl)-1-(7-methylnaphthalen-2-yl)allyl)-1,4-dihydropyridine-4-carboxylic acid] it was “neurotoxic”.
